Assay results published in the M2OR odorant receptor database.

What was measured:
Details in all cases: stereoisomer not certain
[1] = target: T1, OR10H3 (Homo sapiens) (UniProt O60404)
T1 sequence (whole entry): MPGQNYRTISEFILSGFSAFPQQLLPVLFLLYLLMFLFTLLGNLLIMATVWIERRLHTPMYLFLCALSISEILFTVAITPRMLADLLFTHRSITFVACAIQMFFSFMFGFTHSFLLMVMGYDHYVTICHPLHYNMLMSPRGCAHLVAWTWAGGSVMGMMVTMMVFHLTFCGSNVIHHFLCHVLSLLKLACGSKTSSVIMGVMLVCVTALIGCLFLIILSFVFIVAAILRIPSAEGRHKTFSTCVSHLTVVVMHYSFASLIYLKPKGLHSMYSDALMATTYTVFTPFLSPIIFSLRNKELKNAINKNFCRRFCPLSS
Procedure, shortened: (§1)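 Each entry records the cell line, G-protein, co-transfected protein and tags used. Methods varied with the source, often transient luciferase assays in mammalian cell lines. A receptor–molecule pair is called responsive (active) if the original authors judged its signal statistically different from baseline and non-responsive (inactive) otherwise.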

[2] = target: T2, OR10H4 (Homo sapiens) (UniProt Q8NGA5)
T2 sequence (whole entry): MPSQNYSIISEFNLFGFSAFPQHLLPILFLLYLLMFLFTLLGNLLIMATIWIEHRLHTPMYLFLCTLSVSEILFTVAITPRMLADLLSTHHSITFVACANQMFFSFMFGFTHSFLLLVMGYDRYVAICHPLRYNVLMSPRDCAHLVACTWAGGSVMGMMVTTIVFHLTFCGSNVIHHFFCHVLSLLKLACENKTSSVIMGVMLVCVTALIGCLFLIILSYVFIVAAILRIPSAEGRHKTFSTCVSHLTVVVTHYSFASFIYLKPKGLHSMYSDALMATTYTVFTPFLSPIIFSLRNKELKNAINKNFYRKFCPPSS
Procedure, shortened: as §1

[3] = target: T3, OR10H5 (Homo sapiens) (UniProt Q8NGA6)
T3 sequence (whole entry): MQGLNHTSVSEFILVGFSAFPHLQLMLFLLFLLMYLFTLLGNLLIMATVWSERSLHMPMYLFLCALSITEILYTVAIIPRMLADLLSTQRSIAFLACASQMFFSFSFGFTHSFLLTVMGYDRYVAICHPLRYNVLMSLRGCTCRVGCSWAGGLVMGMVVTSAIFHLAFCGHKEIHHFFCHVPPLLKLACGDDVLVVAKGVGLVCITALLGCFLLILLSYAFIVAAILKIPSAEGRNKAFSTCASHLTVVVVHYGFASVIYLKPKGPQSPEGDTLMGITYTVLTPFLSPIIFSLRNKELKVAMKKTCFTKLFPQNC
Procedure, shortened: as §1

[4] = target: T4, OR10J1 (Homo sapiens) (UniProt P30954)
T4 sequence (whole entry): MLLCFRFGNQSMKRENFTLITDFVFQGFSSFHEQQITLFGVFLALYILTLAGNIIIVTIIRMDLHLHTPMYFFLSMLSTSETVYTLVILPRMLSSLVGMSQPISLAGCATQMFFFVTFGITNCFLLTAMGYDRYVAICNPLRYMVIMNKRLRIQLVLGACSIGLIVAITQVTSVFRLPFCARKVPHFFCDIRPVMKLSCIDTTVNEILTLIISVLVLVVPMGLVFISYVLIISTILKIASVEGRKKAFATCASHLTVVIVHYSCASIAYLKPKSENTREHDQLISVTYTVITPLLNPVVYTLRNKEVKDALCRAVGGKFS
Procedure, shortened: as §1

[5] = target: T5, OR10J3 (Homo sapiens) (UniProt Q5JRS4)
T5 sequence (whole entry): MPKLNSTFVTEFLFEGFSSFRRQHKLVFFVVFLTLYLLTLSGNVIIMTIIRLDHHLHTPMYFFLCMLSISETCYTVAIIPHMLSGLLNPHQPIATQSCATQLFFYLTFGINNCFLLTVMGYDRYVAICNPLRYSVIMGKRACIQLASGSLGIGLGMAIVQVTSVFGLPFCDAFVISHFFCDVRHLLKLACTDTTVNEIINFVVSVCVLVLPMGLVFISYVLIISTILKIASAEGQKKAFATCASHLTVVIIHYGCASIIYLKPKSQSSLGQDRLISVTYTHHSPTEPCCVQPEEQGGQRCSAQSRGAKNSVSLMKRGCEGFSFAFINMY
Procedure, shortened: as §1

[6] = target: T6, OR10J5 (Homo sapiens) (UniProt Q8NHC4)
T6 sequence (whole entry): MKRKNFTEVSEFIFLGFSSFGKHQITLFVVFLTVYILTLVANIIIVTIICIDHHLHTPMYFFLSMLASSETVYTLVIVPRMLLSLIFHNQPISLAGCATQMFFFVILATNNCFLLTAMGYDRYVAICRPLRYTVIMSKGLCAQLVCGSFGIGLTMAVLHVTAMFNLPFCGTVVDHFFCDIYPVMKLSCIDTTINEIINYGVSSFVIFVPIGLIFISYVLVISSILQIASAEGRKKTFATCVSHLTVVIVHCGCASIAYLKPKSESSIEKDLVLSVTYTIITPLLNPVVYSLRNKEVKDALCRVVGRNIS
Procedure, shortened: as §1

[7] = target: T7, OR10K1 (Homo sapiens) (UniProt Q8NGX5)
T7 sequence (whole entry): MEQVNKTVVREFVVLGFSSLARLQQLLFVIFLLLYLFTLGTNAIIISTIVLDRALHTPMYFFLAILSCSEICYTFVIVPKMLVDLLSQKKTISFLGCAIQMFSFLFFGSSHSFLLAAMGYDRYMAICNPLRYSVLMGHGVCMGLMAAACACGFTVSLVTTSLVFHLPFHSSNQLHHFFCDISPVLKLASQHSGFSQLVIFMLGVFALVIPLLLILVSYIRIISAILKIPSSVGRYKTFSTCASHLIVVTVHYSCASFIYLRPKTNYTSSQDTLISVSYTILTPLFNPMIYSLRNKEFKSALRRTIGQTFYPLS
Procedure, shortened: as §1

[8] = target: T8, OR10K2 (Homo sapiens) (UniProt Q6IF99)
T8 sequence (whole entry): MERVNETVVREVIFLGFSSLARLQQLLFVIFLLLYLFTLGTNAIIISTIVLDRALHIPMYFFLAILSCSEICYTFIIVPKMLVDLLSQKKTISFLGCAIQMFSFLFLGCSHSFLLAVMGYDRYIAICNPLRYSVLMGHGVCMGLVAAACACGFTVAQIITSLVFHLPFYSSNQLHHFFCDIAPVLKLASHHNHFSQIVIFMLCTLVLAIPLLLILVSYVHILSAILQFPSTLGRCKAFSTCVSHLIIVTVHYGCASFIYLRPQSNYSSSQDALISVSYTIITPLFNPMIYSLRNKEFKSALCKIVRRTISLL
Procedure, shortened: as §1

[9] = target: T9, OR10P1 (Homo sapiens) (UniProt Q8NGE3)
T9 sequence (whole entry): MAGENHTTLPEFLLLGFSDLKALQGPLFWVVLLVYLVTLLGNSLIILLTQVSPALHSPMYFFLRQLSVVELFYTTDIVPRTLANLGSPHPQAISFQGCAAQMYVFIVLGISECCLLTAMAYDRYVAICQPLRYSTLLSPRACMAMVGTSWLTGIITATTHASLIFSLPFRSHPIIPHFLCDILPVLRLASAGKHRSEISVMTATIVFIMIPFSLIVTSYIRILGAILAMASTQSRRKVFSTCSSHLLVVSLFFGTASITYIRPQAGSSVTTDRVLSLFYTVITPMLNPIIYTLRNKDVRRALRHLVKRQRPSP
Procedure, shortened: as §1

[10] = target: T10, OR10Q1 (Homo sapiens) (UniProt Q8NGQ4)
T10 sequence (whole entry): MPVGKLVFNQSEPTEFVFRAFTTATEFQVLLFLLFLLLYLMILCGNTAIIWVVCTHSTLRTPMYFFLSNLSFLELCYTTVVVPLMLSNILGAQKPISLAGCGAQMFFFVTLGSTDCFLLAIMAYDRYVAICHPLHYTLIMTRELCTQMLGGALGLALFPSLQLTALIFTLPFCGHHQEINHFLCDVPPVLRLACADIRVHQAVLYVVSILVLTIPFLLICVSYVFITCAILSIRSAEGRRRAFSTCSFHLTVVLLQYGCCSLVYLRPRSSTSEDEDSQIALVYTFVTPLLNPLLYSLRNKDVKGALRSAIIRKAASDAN
Procedure, shortened: as §1

Measured: odorant receptor agonist call

CCC(S)C(C)CO (stereo not given)
inactive: all assays above
